Results as given in the RNAGym collection of RNA variant scans (doi:10.1126/science.aae0568).
Variants at the floor of the assay were thinned out.

B1: tRNA (parent)
chain: GUUCCGUUGGCGUAAUGGUAACGCGUCUCCCUCCUAAGGAGAAGACUGCGGGUUCGAGUCCCGUACGGAACG

Variants of: B1
Assay: yeast fitness relative to wild type (ratio to wild type); higher = fitter; tRNA-Arg(CCU), competitive growth, 37 C, YPD
Method in brief: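 Gene amplicons from the start population and from each of six end populations were read by 100-nucleotide paired-end sequencing. Those end populations came from pooled Saccharomyces cerevisiae strains carrying tRNA-Arg(CCU) gene variants at the native locus, competed in YPD at 37°C for 24 hours. Fitness relative to wild type was worked out from changes in genotype frequencies. Genotypes needed ≥ 100 starting reads, and estimates < 0.5 were set to 0.5.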

Row | Variant | yeast fitness
1 | U16C C55U A57C G58A | 0.593
2 | U16C C22A C24A U26C | ≤ 0.5
3 | U16G U26C C49G | ≤ 0.5
4 | U16G U28G C34U G63C | 0.608
5 | U16C C22G A43U | 0.692
6 | U16C U47C G51U | ≤ 0.5
7 | U16C C29U A36U C66U G67A | ≤ 0.5
8 | U16G C24G C27A | ≤ 0.5
9 | G17A A42G A70C | ≤ 0.5
10 | U16C G67A | 0.891
11 | U16G C34U | 0.63
12 | U16G A57G C66U A69U | ≤ 0.5
13 | U16G C24U C29G C49G A65G | 0.601
14 | U16C U35C U47C | ≤ 0.5
15 | U16C A43C U54A C55U C60U G68A | ≤ 0.5
16 | U16G G23C G48A C61A | 0.577
17 | U16C G41C | 0.867
18 | U16G U54A C55U C66A | 0.58
19 | U16C C22U A37U C49A | 0.574
20 | U16C C29G C49U | 0.535
21 | U16G G48A G68A | 1.09
22 | U16G U53A U59A C66A | ≤ 0.5
23 | U16G U54C A69C | 0.718
24 | U16G C27A C31G A42G C61A | 0.543

Row | Variant | yeast fitness
25 | U16G G39A C61G | ≤ 0.5
26 | U16G G48C | 0.835
27 | U16C C27G C60G | 0.603
28 | U16C G68C A69U | ≤ 0.5
29 | U16C C29G C49U C60G | ≤ 0.5
30 | U16G U26G C29A A57C | ≤ 0.5
31 | G17A A20U C24U | 0.547
32 | U16G C55U G67C | ≤ 0.5
33 | U16C C33U C60U G67C | ≤ 0.5
34 | U16C G38C A65U C66U | 0.569
35 | U16G | 1
36 | U16G G23A A40C | ≤ 0.5
37 | G17A A20G | 0.793
38 | U16G A45G G67C | 0.63
39 | U16G U54C C60A | ≤ 0.5
40 | U16C U19C U35C | ≤ 0.5
41 | U16G C31G A45U | 0.974
42 | U16C C27G A43C C62U | ≤ 0.5
43 | U16G C31U A42U G56C | ≤ 0.5
44 | G17A A21C U53A | ≤ 0.5
45 | U16G U26G U54G | 0.743
46 | U16G A21C C34A | ≤ 0.5
47 | U16C U59A G67C | 0.675
48 | U16G C31U G51C A65C | ≤ 0.5

Row | Variant | yeast fitness
49 | U16G U28A G52C U54A C66U | ≤ 0.5
50 | U16G C27G U54C | 0.633
51 | U16C C22G U54C | 0.661
52 | G17A A43C C49U U54A G56C A65U A70C | 0.565
53 | G17A A20G U28A U35A | 0.561
54 | U16G A42G | 0.78
55 | U16C G56A | 1.01
56 | U16G C34U C60A A70C | ≤ 0.5
57 | U16G C22G G67C | 0.709
58 | U16C C34U C49G | ≤ 0.5
59 | U16C C62U C66U | 0.722
60 | U16G C61G A65U | ≤ 0.5
61 | G17A A21C C27U C33A A37C | 0.566
62 | U16G C22G | 1
63 | U16G U32C A70G | 0.984
64 | U16G U35C G56C | ≤ 0.5
65 | G17A A40U A42C C49A C66A | ≤ 0.5
66 | U16G G44A G56A | 0.663
67 | U16C C22U U47A C60G C62A | ≤ 0.5
68 | G17A A20G C27G A36C U53A | 0.639
69 | U16G C24U G44A C46G | ≤ 0.5
70 | G17A A42C A65G | ≤ 0.5
71 | U16C C24G U28A A43C | ≤ 0.5
72 | U16G C22G A43C | 0.587

Row | Variant | yeast fitness
73 | U16G U19G C33U A40C G41A A43C C61G | ≤ 0.5
74 | U16G A20C G25A A43U G50A C55U | ≤ 0.5
75 | U16C A43C U54A C60U G68A | 0.55
76 | G17A A42U A57U | ≤ 0.5
77 | U16C C24U C33U C55A | ≤ 0.5
78 | U16C G23C G51C | ≤ 0.5
79 | U16C C22A C31G C46A C49U U54C G68A | ≤ 0.5
80 | U16C G56A A69U | 0.799
81 | U16C A40U G67A | 0.536
82 | G17A A20G A57C | 0.558
83 | U16C G39A C61G C62G | ≤ 0.5
84 | G17A A40U G58C | 0.672
85 | U16G A20C A21G C30U | 0.579
86 | U16G C46A C66A | ≤ 0.5
87 | U16C U19A | 1.16
88 | U16C C31G G41A G52C C60U C62G C66G | ≤ 0.5
89 | U16G C46U A69C | 1.07
90 | U16G U32G C46U | ≤ 0.5
91 | U16C C49G C55G C60A C62A G68A A69U | ≤ 0.5
92 | U16C C22U G25A C31G G52A | 0.589
93 | U16C A45U C49U G51A A57C C60G | ≤ 0.5
94 | U16C C55A G67A A70G | ≤ 0.5
95 | U16C U35A | 0.74
96 | U16C U54C G63A | 0.501

Row | Variant | yeast fitness
97 | G17A A20U C24U U53A | ≤ 0.5
98 | U16G C31G A65C | ≤ 0.5
99 | U16G C49U G52A G63A | 0.632
100 | U16G C31U G58A | 0.633
101 | U16C C30G C61U G68A | ≤ 0.5
102 | U16C C34A G41A | ≤ 0.5
103 | G17A A20C G25A G68C | ≤ 0.5
104 | U16G C29G C33U G39A C49U | ≤ 0.5
105 | U16C C27G C33A G38C A42G | 0.884
106 | U16C C46G A57U | 0.588
107 | U16G C30A A65G | 0.564
108 | U16G A40C | 0.761
109 | U16C U32C G41C G50A C61G | 0.567
110 | U16G U26G A36G | 0.58
111 | U16G C24U | 0.822
112 | U16G G44A | 0.994
113 | U16C C29U G58A A69U | 0.577
114 | U16C A57G | 0.925
115 | U16C A57C | 0.674
116 | U16C C27U A42G G67A | ≤ 0.5
117 | U16G G17A C33A | 0.539
118 | G17A A36C | 0.558
119 | U16C C34G G38C C62G A69C | ≤ 0.5
120 | G17A A37C A65C | ≤ 0.5

Row | Variant | yeast fitness
121 | U16G C24G A37U | ≤ 0.5
122 | U16C C31G C34A | 0.678
123 | U16G A42G A69C A70G | ≤ 0.5
124 | U16G C24U C29G U35C G50A C62A | ≤ 0.5
125 | G17A A20U C24U A65U | ≤ 0.5
126 | U16C G17C C27G A65U | ≤ 0.5
127 | U16C A57U C66U | 0.531
128 | U16C C24G U28A | ≤ 0.5
129 | U16C U26G C61U | ≤ 0.5
130 | U16C C34G C55A | 0.58
131 | U16C C34G C55G | ≤ 0.5
132 | U16C C29G U53A U64C | ≤ 0.5
133 | U16C U32G C49G C55A | ≤ 0.5
134 | U16C C30A A37U | ≤ 0.5
135 | U16C G51C C55G C62A | ≤ 0.5
136 | U16C C30A G41C A45C C46G | ≤ 0.5
137 | U16C G48C C49U A65C A70C | ≤ 0.5
138 | U16G A21U C46G | ≤ 0.5
139 | U16G A37C C66A | ≤ 0.5
140 | U16G C27G C49A C60A | ≤ 0.5
141 | G17A A36G G44A U47C A70U | ≤ 0.5
142 | G17A A43G A45G G48A C62G | ≤ 0.5
143 | U16G A37U U47A G52U | ≤ 0.5
144 | U16C C22G G58A U64G | ≤ 0.5

Row | Variant | yeast fitness
145 | G17A A43C | 0.698
146 | G17A A43G | 0.735
147 | U16C U35C G44C | ≤ 0.5
148 | U16C C30U A36U | ≤ 0.5
149 | U16G G41C | 0.604
150 | U16C C33U G58A | ≤ 0.5
151 | U16C G17C C31U A37U | ≤ 0.5
152 | U16C G18A C34G G39A C62A | ≤ 0.5
153 | U16C G51A A70G | 0.578
154 | G17A A21C C29U G48A | 0.652
155 | U16G C29G C62G | ≤ 0.5
156 | U16G C29G C62U | ≤ 0.5
157 | U16C G44A U54C G56C | 0.558
158 | U16G U19C U28C | 0.986
159 | U16G C31G G63C A65U | ≤ 0.5
160 | U16C C29U A36U A40C C46U U64C | ≤ 0.5
161 | U16G C24U C29G U35C G50A C66U | ≤ 0.5
162 | U16C G17A C33U C49A C62G | 0.57
163 | U16C C22U G68C | ≤ 0.5
164 | U16C C61G | 0.63
165 | G17A A21G C22A A40U C61U | ≤ 0.5
166 | U16G G56U | 0.706
167 | U16G A20C C60U | ≤ 0.5
